≈ marks a conversion by molar mass, not a printed value.
Experiments:
[1] = test system: Pseudomonas aeruginosa; experiment: In vitro antibacterial activity against Pseudomonas aeruginosa IFO 3445,Pa(I),(gram-negative); type: functional
How it was run: (§1)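 MIC by serial 2-fold agar dilution on Mueller–Hinton agar; inoculum about 10^6 CFU/mL; MIC taken as lowest concentration preventing visible growth after 18 h at 37 °C.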

[2] = test system: Escherichia coli; experiment: In vitro antibacterial activity against Escherichia coli KC-14, Ec(K), (gram-negative); type: functional; how it was run: as §1
[3] = test system: Staphylococcus aureus; experiment: In vitro antibacterial activity against staphylococcus aureus FDA 209P JC-1,Sa(F)(gram-positive); type: functional; how it was run: as §1
[4] = test system: Escherichia coli; experiment: In vitro antibacterial activity against Escherichia coli NIHJ JC-2,(gram-negative)
[5] = test system: Klebsiella pneumoniae; experiment: In vitro antibacterial activity against klebsiella pneumoniae B54,Kp,(gram-negative); type: functional
[6] = test system: Staphylococcus aureus; experiment: In vitro antibacterial activity against staphylococcus aureus IID 803,(gram-positive); type: functional; how it was run: as §1
[7] = test system: Enterococcus faecalis; experiment: In vitro antibacterial activity against Enterococcus faecalis IID 682,[…],(gram-positive); type: functional; how it was run: as §1
[8] = test system: Pseudomonas aeruginosa; experiment: In vitro antibacterial activity against Pseudomonas aeruginosa E-2,Pa(E),(gram-negative); type: functional; how it was run: as §1
[9] = test system: Staphylococcus epidermidis; experiment: In vitro antibacterial activity against staphylococcus epidermidis IAM 1296, (gram-positive); type: functional; how it was run: as §1
[10] = test system: Escherichia coli; experiment: In vitro antibacterial activity was measured against nalidixic acid resistant strain 3 from Escherichia coli KC-14; type: functional
How it was run: (§2)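 MIC by serial 2-fold agar dilution on Mueller–Hinton agar, inoculum about 10^6 CFU/mL. Plates were incubated 37 °C for 18 h. MIC was the lowest concentration preventing visible growth.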

[11] = test system: Escherichia coli; experiment: In vitro antibacterial activity was measured against nalidixic acid resistant strain 4 from Escherichia coli KC-14; type: functional; how it was run: as §2
[12] = test system: Escherichia coli; experiment: In vitro antibacterial activity was measured against nalidixic acid resistant strain 7 from Escherichia coli KC-14; type: functional; how it was run: as §2
[13] = test system: Escherichia coli; experiment: In vitro antibacterial activity was measured against nalidixic acid resistant strain 2 from Escherichia coli KC-14; type: functional; how it was run: as §2
[14] = test system: Escherichia coli; experiment: In vitro antibacterial activity was measured against nalidixic acid resistant strain 1 from Escherichia coli KC-14; type: functional; how it was run: as §2
[15] = test system: Escherichia coli; experiment: In vitro antibacterial activity was measured against nalidixic acid resistant strain 6 from Escherichia coli KC-14; type: functional; how it was run: as §2
[16] = test system: Escherichia coli; experiment: In vitro antibacterial activity was measured against nalidixic acid resistant strain 5 from Escherichia coli KC-14; type: functional; how it was run: as §2
[17] = test system: Enterococcus faecalis; experiment: In vitro antibacterial activity against Enterococcus faecalis IID 682,Ef.([…]); type: functional; how it was run: as §1

Row | SMILES | MIC [1] [µg/mL] | MIC [2] [µg/mL] | MIC [3] [µg/mL] | MIC [4] [µg/mL] | MIC [5] [µg/mL] | MIC [6] [µg/mL] | MIC [7] [µg/mL] | MIC [8] [µg/mL] | MIC [9] [µg/mL] | MIC [10] [µg/mL] | MIC [11] [µg/mL] | MIC [12] [µg/mL] | MIC [13] [µg/mL] | MIC [14] [µg/mL] | MIC [15] [µg/mL] | MIC [16] [µg/mL] | MIC [17] [µg/mL]
1 | O=C(O)c1c(=O)c2cc(F)c(N3C[C@H](O)[C@@H](O)C3)c3c2n2c(csc12)CO3 | > 25 | 3.13 (≈ 7.98 µM) | 1.56 (≈ 3.98 µM) | 3.13 (≈ 7.98 µM) | 1.56 (≈ 3.98 µM) | 1.56 (≈ 3.98 µM) | > 25 | > 25 | > 25 |  |  |  |  |  |  |  | 
2 | C[C@@H]1CN(c2c(F)cc3c(=O)c(C(=O)O)c4scc5n4c3c2OC5)C[C@H](C)N1.Cl | 3.13 | 0.1 | 0.2 | 0.2 | 0.39 | 0.2 | 0.78 | 3.13 | 0.39 |  |  |  |  |  |  |  | 
3 | CSc1c(F)cc2c(=O)c(C(=O)O)c3scc4n3c2c1OC4 | 1.56 (≈ 4.62 µM) | 0.2 (≈ 0.593 µM) | 0.2 (≈ 0.593 µM) | 0.39 (≈ 1.16 µM) | 0.39 (≈ 1.16 µM) | 0.1 (≈ 0.296 µM) | 3.13 (≈ 9.28 µM) | 3.13 (≈ 9.28 µM) | 0.2 (≈ 0.593 µM) |  |  |  |  |  |  |  | 
4 | O=C(O)c1c(=O)c2cc(F)c(N3CCC(O)C3)c3c2n2c(csc12)CO3 (centres undefined) | 0.39 (≈ 1.04 µM) | 0.05 (≈ 0.133 µM) | 0.025 (≈ 0.0664 µM) | 0.05 (≈ 0.133 µM) | 0.05 (≈ 0.133 µM) | 0.025 (≈ 0.0664 µM) | 0.2 (≈ 0.531 µM) | 0.39 (≈ 1.04 µM) | 0.2 (≈ 0.531 µM) | 0.78 (≈ 2.07 µM) | 0.78 (≈ 2.07 µM) | 0.2 (≈ 0.531 µM) | > 3.13 | > 3.13 | 0.39 (≈ 1.04 µM) | 0.78 (≈ 2.07 µM) | 
5 | O=C(O)c1c(=O)c2cc(F)c(N3CCCC3)c3c2n2c(csc12)CO3 | 1.56 (≈ 4.33 µM) | 0.2 (≈ 0.555 µM) | 0.025 (≈ 0.0694 µM) | 0.2 (≈ 0.555 µM) | 0.2 (≈ 0.555 µM) | 0.05 (≈ 0.139 µM) | 0.2 (≈ 0.555 µM) | 1.56 (≈ 4.33 µM) | 0.05 (≈ 0.139 µM) |  |  |  |  |  |  |  | 
6 | O=C(O)c1c(=O)c2cc(F)c(N3CCSCC3)c3c2n2c(csc12)CO3 | 6.25 (≈ 15.9 µM) | 0.39 (≈ 0.994 µM) | 0.05 (≈ 0.127 µM) | 0.39 (≈ 0.994 µM) | 0.39 (≈ 0.994 µM) | 0.05 (≈ 0.127 µM) | 3.13 (≈ 7.98 µM) | 3.13 (≈ 7.98 µM) | 0.1 (≈ 0.255 µM) |  |  |  |  |  |  |  | 
7 | O=C1CN(c2c(F)cc3c(=O)c(C(=O)O)c4scc5n4c3c2OC5)CCN1 | 6.25 (≈ 16.1 µM) | 1.56 (≈ 4.01 µM) | 3.13 (≈ 8.04 µM) | 1.56 (≈ 4.01 µM) | 1.56 (≈ 4.01 µM) | 1.56 (≈ 4.01 µM) | 3.13 (≈ 8.04 µM) | 6.25 (≈ 16.1 µM) | 12.5 (≈ 32.1 µM) |  |  |  |  |  |  |  | 
8 | COc1c(F)cc2c(=O)c(C(=O)O)c3scc4n3c2c1OC4 | 3.13 (≈ 9.74 µM) | 0.78 (≈ 2.43 µM) | 0.2 (≈ 0.623 µM) |  | 0.2 (≈ 0.623 µM) | 0.2 (≈ 0.623 µM) | 6.25 (≈ 19.5 µM) | 6.25 (≈ 19.5 µM) | 0.39 (≈ 1.21 µM) |  |  |  |  |  |  |  | 6.25 (≈ 19.5 µM)
9 | CC(=O)NC1CCN(c2c(F)cc3c(=O)c(C(=O)O)c4scc5n4c3c2OC5)C1 (centres undefined) | 6.25 (≈ 15 µM) | 1.56 (≈ 3.74 µM) | 0.2 (≈ 0.479 µM) | 1.56 (≈ 3.74 µM) | 1.56 (≈ 3.74 µM) | 0.1 (≈ 0.24 µM) | 0.78 (≈ 1.87 µM) | 6.25 (≈ 15 µM) | 0.78 (≈ 1.87 µM) |  |  |  |  |  |  |  | 
10 | O=C(O)c1c(=O)c2cc(F)c(N3CCNCC3)c3c2n2c(csc12)CO3 | 0.78 (≈ 2.08 µM) | 0.1 (≈ 0.266 µM) | 0.39 (≈ 1.04 µM) | 0.1 (≈ 0.266 µM) | 0.05 (≈ 0.133 µM) | 0.39 (≈ 1.04 µM) | 0.78 (≈ 2.08 µM) | 0.78 (≈ 2.08 µM) | 1.56 (≈ 4.16 µM) |  |  |  |  |  |  |  | 
11 | NC1CCN(c2c(F)cc3c(=O)c(C(=O)O)c4scc5n4c3c2OC5)C1 (centres undefined) | 0.78 (≈ 2.08 µM) | 0.1 (≈ 0.266 µM) | 0.2 (≈ 0.533 µM) | 0.2 (≈ 0.533 µM) | 0.1 (≈ 0.266 µM) | 0.39 (≈ 1.04 µM) | 0.78 (≈ 2.08 µM) | 0.78 (≈ 2.08 µM) | 0.78 (≈ 2.08 µM) |  |  |  |  |  |  |  | 
12 | CCNCC1CCN(c2c(F)cc3c(=O)c(C(=O)O)c4scc5n4c3c2OC5)C1 (centres undefined) | 25 (≈ 59.9 µM) | 0.39 (≈ 0.934 µM) | 0.2 (≈ 0.479 µM) |  | 0.39 (≈ 0.934 µM) | 0.2 (≈ 0.479 µM) | 0.39 (≈ 0.934 µM) | 3.13 (≈ 7.5 µM) | 0.1 (≈ 0.24 µM) |  |  |  |  |  |  |  | 

— ChEMBL document CHEMBL1126175, “Synthesis and antibacterial activity of new tetracyclic quinolone antibacterials” (J Med Chem, 1992)
